{"data": "Results gathered from unrelated publications", "target": "Tyrosine-protein kinase Fer (FER, Homo sapiens, UniProt P16591)"}
{"Compound": "COc1cnc(Nc2cccc(S(N)(=O)=O)c2)nc1N1CCN(c2ccccc2)C(=O)C1", "assay": "binding, competition with immobilised ligand", "setting": "1 µM", "remaining binding [%]": 100}
{"Compound": "O=C(Nc1c[nH]nc1C(=O)NC1CCNCC1)c1cc(F)cc(F)c1", "assay": "binding, competition with immobilised ligand", "setting": "1 µM", "remaining binding [%]": 100}
{"Compound": "CS(=O)(=O)c1cc(C2(NC(=O)c3cncc4c3cnn4-c3ccc(F)cc3)CC2)ccn1", "assay": "cell-free assay, competition with immobilised ligand", "setting": "1 µM", "remaining binding [%]": 100}
{"Compound": "O=C(c1ccc(Nc2nccc(-c3cc4ccccc4s3)n2)cc1)N1CCC(N2CCCC2)CC1", "assay": "binding, competition with immobilised ligand", "setting": "1 µM", "remaining binding [%]": 100}
{"Compound": "COc1ncc2cc3ccccc3nc2c1C#N", "assay": "cell-free assay, competition with immobilised ligand", "setting": "5 µM", "remaining binding [%]": 100}
{"Compound": "CNC(=O)[C@@H]1CC[C@@H](n2c(-c3ccc4cnccc4c3)nc3ccc(C(=O)NCc4cccc(C(N)=O)c4)cc32)C1", "assay": "binding, competition with immobilised ligand", "setting": "1 µM", "remaining binding [%]": 100}
{"Compound": "c1cnn2ncc(-c3ccnc(N4CCC45COC5)n3)c2c1", "assay": "binding", "setting": "1 µM", "remaining binding [%]": 91}
{"Compound": "CO[C@H]1CC[C@H](CNc2ccc(S(=O)(=O)NC(=O)c3ccc(N4CCN(CC5=C(c6ccc(Cl)cc6)CC(C)(C)CC5)CC4)cc3Oc3cnc4[nH]ccc4c3)cc2[N+](=O)[O-])CC1", "assay": "cell-free assay, competition with immobilised ligand", "setting": "1 µM", "remaining binding [%]": 67}
{"Compound": "CN(CCCC(F)(F)F)c1nccc(-c2cnn3ncccc23)n1", "assay": "binding", "setting": "1 µM", "remaining binding [%]": 65}
{"Compound": "C[C@@]1(Cc2ccc(C#N)cc2)C(=O)N(c2cc(Cl)cc(Cl)c2)c2ncc(C(=O)NC3(c4nc(C5CCC5)no4)CC3)n21", "assay": "cell-free assay, competition with immobilised ligand", "setting": "1 µM", "remaining binding [%]": 100}
{"Compound": "N[C@H]1CCN(c2nccc(-c3cnn4ncccc34)n2)C1", "assay": "binding", "setting": "1 µM", "remaining binding [%]": 97}
{"Compound": "O=C(c1ccc(Nc2ncc(Cl)c(-c3ccc(Cl)s3)n2)cc1)N1CCC(N2CCCC2)CC1", "assay": "binding, competition with immobilised ligand", "setting": "1 µM", "remaining binding [%]": 81}
{"Compound": "F[C@@H]1CCN(c2nccc(-c3cnn4ncccc34)n2)C1", "assay": "binding", "setting": "1 µM", "remaining binding [%]": 81}
{"Compound": "CC(=O)N1CCC(c2ccc(C(=O)NC(=N)N)cc2C(F)(F)F)CC1", "assay": "cell-free assay, competition with immobilised ligand", "setting": "1 µM", "remaining binding [%]": 96}
{"Compound": "C[C@H]1CCN(c2nccc(-c3cnn4ncccc34)n2)C1", "assay": "binding", "setting": "1 µM", "remaining binding [%]": 93}
{"Compound": "C=CC(=O)N1CCC(C(=O)NCC(=O)N2CCN(c3nc(-c4cnc(N)nc4C(F)F)nc(N4CCOCC4)n3)CC2)CC1", "assay": "binding, competition with immobilised ligand", "setting": "1 µM", "remaining binding [%]": 87}
{"Compound": "CCC(=O)N[C@H]1CC[C@@H](C(=O)N(C)c2ccc(-c3nc4ccccc4o3)cc2)C1", "assay": "cell-free assay, competition with immobilised ligand", "setting": "1 µM", "remaining binding [%]": 90}
{"Compound": "O=C(NCCCN1CCOCC1)c1ccc(Nc2nccc(-c3cc4ccccc4s3)n2)cc1", "assay": "binding, competition with immobilised ligand", "setting": "1 µM", "remaining binding [%]": 100}
{"Compound": "CN(C)c1nccc(-c2cnn3ncccc23)n1", "assay": "binding", "setting": "1 µM", "remaining binding [%]": 97}
{"Compound": "CC(=O)C1=C(C)N(c2cccc(C(F)(F)F)c2)C(=O)N[C@@H]1c1ccc(C#N)nc1", "assay": "cell-free assay, competition with immobilised ligand", "setting": "1 µM", "remaining binding [%]": 96.9}
{"Compound": "Nc1ncc2c(n1)-c1c([nH]c3ccc(C#CC4CC4)cc13)CCCC2", "assay": "binding, competition with immobilised ligand", "setting": "1 µM", "remaining binding [%]": 100}
